Source: PubChem
An excerpt weighted towards active compounds, which were near 2.3% of everything screened.
PfHsp90 yeast 2: reduces growth (ATP signal) of yeast expressing P. falciparum Hsp90; S. cerevisiae expressing PfHsp90, BacTiter-Glo ATP, 48 h; yeast lacking PDR1 and PDR3 efflux regulators; inhibition, % at 9.4 µM; actives 0.32% (n = 310,000); AID 504621;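 active = every replicate shows inhibition above about 80%, whatever the replicate mean, limit read from the data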
Env fusion inh: blocks HIV Env-driven cell-cell fusion. HeLa-JRFL Env/CEM21 cell fusion, luciferase. inhibition, % at 12.3 µM. actives 1.1% (n = 360,000);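 active = mean replicate inhibition score of at least 50 and every replicate individually at or above 50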
Arrestin-AP2 inh: blocks beta-arrestin peptide binding to AP2 adaptin; inhibition, % at 10 µM; actives 0.31% (n = 340,000); AID 504490; FITC-arrestin peptide / GST-AP2 beads, flow cytometry; AP2 beta2 appendage carries R879A mutation;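 active = inhibition above a set limit, near 3 SD of compounds lacking own fluorescence, cut at about 54% in these data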
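System: GST-AP2 R879A bound to glutathione beads, E. coli-expressed. Also added: 50 nM FITC-arrestin peptide. Schedule: compound with beads 12 min RT, then probe 1 h RT. Signal: bead flow cytometry, FITC channel. Read-out basis: percent response.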
PAX8 reporter: lowers PAX8-driven luciferase in RMG-I cells. RMG-I TPO-luciferase reporter, SteadyGlo, 24 h. inhibition, % at 12.6 µM. actives 1.2% (n = 360,000);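 active = mean replicate inhibition at least 60% with every replicate also reaching 60%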;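 note: luciferase light reporting Pax8 driven TPO promoter activity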
Rtt109 HAT inh: C. albicans Rtt109 histone acetyltransferase inhibition | Q5AAJ8 | purified Rtt109/Vps75, ThioGlo CoA-SH fluorescence, 4 h | inhibition, % at 34.9 µM | actives 0.16% (n = 330,000) | AID 540336;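 active = inhibition of at least 50% in every replicate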
Target sequence (Q5AAJ8 whole entry, looked up): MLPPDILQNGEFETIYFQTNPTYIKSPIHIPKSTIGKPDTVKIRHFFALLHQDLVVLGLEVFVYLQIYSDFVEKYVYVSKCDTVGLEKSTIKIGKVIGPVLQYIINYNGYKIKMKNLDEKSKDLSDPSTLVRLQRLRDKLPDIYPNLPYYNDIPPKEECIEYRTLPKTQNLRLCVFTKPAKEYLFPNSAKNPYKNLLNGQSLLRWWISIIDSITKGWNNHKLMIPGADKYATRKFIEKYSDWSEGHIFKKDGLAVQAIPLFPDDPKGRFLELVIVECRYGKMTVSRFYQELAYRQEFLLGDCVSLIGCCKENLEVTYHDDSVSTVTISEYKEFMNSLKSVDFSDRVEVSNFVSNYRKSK
N-glyco inh: blocks N-linked glycosylation in D54 reporter cells; D54 ERlucT glycosylation luciferase reporter, 24 h; percent of 100 nM tunicamycin response; reporter increase, % at 12.5 µM; actives 0.23% (n = 360,000);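 active = mean luciferase reporter signal, scaled so untreated is 0 and the glycosylation-blocking control 100, at or above a set limit in every replicate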;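 note: luciferase carries N-glycosylation sites so blocking glycosylation raises the light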
Hits are given with their value; - = inactive; . = no result shown; [ ] = remark or other dose.

SMILES | PfHsp90 yeast 2 | Env fusion inh | Arrestin-AP2 inh | PAX8 reporter | Rtt109 HAT inh | N-glyco inh
CCOC(=O)C1=C(C)Nc2ccccc2S1 | - | - | - | - | 51.4 | -
C[C@H]1CCCCO[C@H](CN(C)Cc2ccc(C(F)(F)F)cc2)[C@@H](C)CN([C@@H](C)CO)C(=O)c2cc(NS(=O)(=O)c3ccc(Cl)cc3)ccc2O1 | . | - | . | 92.6 | . | .
COc1ccc(OC)c(N/C=C/C(=O)c2ccccc2)c1 | - | - | - | 78 | - | -
COc1cc(OC)c(C#N)c(S(=O)(=O)Cc2ccccc2)c1 | - | . | - | . | - | -
CC1CCN(c2nc(-c3cccnc3)nc3scc(-c4ccccc4)c23)CC1 | - | - | - | - | - | -
N/C(=N\OC(=O)c1cccc(F)c1)c1ccccn1 | - | - | - | - | - | -
O=C(CCN1CCc2ccccc2C(c2ccccc2)C1)c1ccc2c(c1)OCCO2 (centres undefined) | 138 | . | - | . | - | -
CO[C@H]1CN(C)C(=O)c2cc(NS(=O)(=O)c3ccc(Cl)cc3)ccc2OC[C@@H](C)N(C)C[C@@H]1C | . | 61[16.7 µM] | . | - | . | .
C[C@H]1CN([C@@H](C)CO)C(=O)Cc2cc(NC(=O)Cc3ccccc3)ccc2O[C@@H]1CN(C)Cc1ccc(C(=O)Nc2ccccc2N)cc1 | . | . | . | - | . | .
COc1ccccc1-c1cnc2c(c1)C(=O)N([C@H](C)CO)C[C@@H](C)[C@@H](CN(C)CC1CCOCC1)O2 | . | . | . | - | . | .
CCCOc1ccc(/C(O)=C2/C(=O)C(=O)N(CCCOC)C2c2ccncc2)cc1 (centres undefined) | - | . | - | . | - | -
CC=Cc1ccc2n(c1=O)C[C@@H]1[C@@H](CO)[C@H](C(=O)NCCc3ccccc3)N(C(=O)CC)[C@H]21 (mixture of isomers) | . | . | . | - | . | .
Cc1ccc(-n2nc3c(c2NC(=O)c2ccco2)CS(=O)C3)cc1 (centres undefined) | - | 88.3 | - | - | - | -
COc1ccc(N(C(=O)c2ccncc2)S(=O)(=O)c2ccc(F)cc2)cc1 | . | - | - | - | - | -
COc1cccc(/C=N/Nc2cc(-n3nc(C)cc3-c3ccccc3)ncn2)c1O | - | - | - | - | - | -
CCN1CCN(Cc2ccc(NC(=O)c3ccc(C)c(NC(=O)c4ccnnc4)c3)cc2C(F)(F)F)CC1 | - | - | - | - | - | -
CCCc1cc(C(=O)NCc2ccc(OC)cc2)no1 | - | 85 | - | - | - | -
CCCCCCN(C(=O)CCCCCN1C(=O)NC(c2ccc(-c3ccccc3)cc2)C(C(=O)OCc2ccccc2)=C1C)C(C(=O)NCCCC)c1ccc(-c2ccccc2)cc1 (centres undefined) | . | - | . | - | . | .
O=C1C=CC(=O)N1Cc1ccccc1 | 110 | - | - | - | - | -
O=C(Nc1nc2c(s1)COc1ccccc1-2)c1cccs1 | - | - | - | - | - | -
C#C[C@]1(O)CC[C@H]2[C@@H]3CCc4cc(O)ccc4[C@H]3CC[C@@]21C | - | - | - | - | - | -
COc1ccc(C(C(=O)NC2CCCCC2)N(C(=O)CCl)c2cccc(Cl)c2)cc1 (centres undefined) | - | . | - | 115 | - | -
CN(C)S(=O)(=O)NCCNC(=O)c1cc(OCC(F)(F)F)ccc1OCC(F)(F)F | - | - | - | - | . | -
COc1ccc(C(C)=O)cc1CC(=O)NC1CCCCCC1 | - | - | - | - | - | -
CCn1c(=NC(=O)CS(=O)(=O)c2ccc(C)cc2)sc2cccc(OC)c21 | . | 75 | - | - | - | -
SMILES | PfHsp90 yeast 2 | Env fusion inh | Arrestin-AP2 inh | PAX8 reporter | Rtt109 HAT inh | N-glyco inh
O=S(=O)(CC(CN1CCCCC1)N1CCCCC1)c1ccccc1 (centres undefined) | - | - | - | 64 | - | -
COCC#Cc1ccc2c(c1)O[C@@H](CN(C)C(=O)C1CCC1)[C@H](C)CN([C@H](C)CO)S2(=O)=O | . | - | . | . | . | .
CC(=O)N/C(=C\c1ccccc1)C(=O)OCC(=O)NC(=O)c1ccccc1 | - | - | - | - | - | -
COc1cccc(S(=O)(=O)N[C@H]2CC[C@@H](CCN)O[C@@H]2CO)c1 | . | 68[16.7 µM] | . | - | . | .
O=C(C[C@H]1CC[C@H]2[C@@H](COC[C@@H](O)CN2C(=O)c2ccccc2F)O1)NCc1ccccc1 | . | . | . | - | . | .
Cc1cc(C)c(S(=O)(=O)N2CCN=C2c2ccccc2)cc1C | - | 82 | - | . | - | -
Cc1ccc(S(=O)(=O)N(C)C[C@@H]2Oc3cc(Br)ccc3S(=O)(=O)N([C@H](C)CO)C[C@H]2C)cc1 | . | - | . | - | . | .
O=C(NC[C@H]1CC[C@@H]2[C@@H](CN2Cc2ccc(Oc3ccccc3)cc2)O1)C1CCOCC1 | . | - | . | - | . | .
C[C@H](CO)N1C[C@H](C)[C@@H](CN(C)Cc2ccc(Cl)c(Cl)c2)Oc2ccc(NC(=O)C3CCCCC3)cc2CC1=O | . | - | . | - | . | .
COc1ccc(C(=O)CSC#N)cc1OC | - | - | - | - | - | 26
CCOc1cccc(-c2c(C(=O)N/N=C(\C)c3ccccn3)nnn2-c2nonc2N)c1 | - | - | - | 69.1 | - | -
COc1ccc([C@@H]2[C@@H]3C(=O)N(C(C)(C)C)C(=O)[C@@H]3[C@]3(Cc4ccc(Cl)cc4)C(=O)N(c4cccc(Br)c4)C(=O)N23)cc1 | - | 78 | - | - | - | -
COCC(=O)Nc1ccc2c(c1)OC[C@H](C)N(C(=O)c1ccccn1)C[C@H](C)[C@H](OC)CN(C)C2=O | . | - | . | - | . | .
Cc1cccc2cc(/C=C/C(=O)c3ccco3)c(Cl)nc12 | . | - | - | - | . | 31
COc1ccc(C(=O)N(C)C(C)c2nccs2)cc1OC1CCN(C(C)=O)CC1 (centres undefined) | . | - | . | - | . | -
C[C@@H]1CN([C@H](C)CO)C(=O)c2c(c3ccccc3n2C)-c2ccccc2CO[C@H]1CN(C)Cc1ccc(Cl)c(Cl)c1 | . | . | . | - | . | .
C[C@@H]1CN([C@@H](C)CO)C(=O)Cc2cc(NC(=O)Cc3cn(C)c4ccccc34)ccc2O[C@H]1CN(C)Cc1ccc(C(F)(F)F)cc1 | . | - | . | 71 | . | .
C[C@H](CO)N1C[C@H](C)[C@H](CN(C)C(=O)Nc2ccc(C(F)(F)F)cc2)Oc2ccc(NC(=O)Nc3ccc(F)cc3)cc2C1=O | . | - | . | . | . | .
CC1C(=O)Nc2ccc(S(=O)(=O)N3CCN(c4cccc(Cl)c4)CC3)cc2NC1=O (centres undefined) | - | . | - | - | - | -
